Assay results from ChEMBL document CHEMBL5705905, “Pharmacological targeting of kinases MST1 and MST2 augments tissue repair and regeneration” (Sci Transl Med, 2016).
Active and inactive are the calls of the source. The rule behind the calls is not given here.

What was measured:
[1] = target: AP2-associated protein kinase 1 (Homo sapiens) (UniProt Q2M2I8); test: Inhibition of AAK1 (unknown origin) assessed as remaining activity at 1 uM by Kinome scan method relative to control
Procedure, shortened: (§1)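 Active-site-dependent competition-binding (KINOMEscan) panel of 468 kinases, test compound at 1 μM (from a 10 mM DMSO stock). Read-out is ctrl% = (test signal − positive control signal)/(negative control signal − positive control signal) × 100. DMSO is the negative control (100%) and a control compound is the positive control (0%). Lower ctrl% means tighter binding.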

[2] = system: Tyrosine-protein kinase ABL1 (Homo sapiens), P00519 [F317I]; test: Inhibition of ABL1 F317I mutant (unknown origin) assessed as remaining activity at 1 uM by Kinome scan method relative to control; procedure, shortened: as §1
[3] = target: Activin receptor type-2A (Homo sapiens) (UniProt P27037); test: Inhibition of ACVR2A (unknown origin) assessed as remaining activity at 1 uM by Kinome scan method relative to control; procedure, shortened: as §1
[4] = target: Cyclin-dependent kinase 19 (Homo sapiens) (UniProt Q9BWU1); test: Inhibition of CDK11 (unknown origin) assessed as remaining activity at 1 uM by Kinome scan method relative to control
Procedure, shortened: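 KINOMEscan active-site-dependent competition-binding panel of 468 kinases, compound at 1 μM from a DMSO stock. Result reported as ctrl% = (test signal − positive control signal)/(negative control signal − positive control signal) × 100. The negative control is DMSO (100%) and the positive control is a control compound (0%). Lower ctrl% means tighter binding.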

[5] = target: Cyclin-dependent kinase 5 (Homo sapiens) (UniProt Q00535); test: Inhibition of CDK5 (unknown origin) assessed as remaining activity at 1 uM by Kinome scan method relative to control
Procedure, shortened: (§2)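 Active-site-dependent competition-binding profiling (KINOMEscan) at 1 μM against a 468-kinase panel; compound supplied from a 10 mM DMSO stock. Read-out is ctrl% = (test signal − positive control signal)/(negative control signal − positive control signal) × 100. DMSO is the negative control (100%) and a control compound the positive control (0%). Lower ctrl% means tighter binding.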

[6] = target: Dual specificity protein kinase CLK2 (Homo sapiens) (UniProt P49760); test: Inhibition of CLK2 (unknown origin) assessed as remaining activity at 1 uM by Kinome scan method relative to control; procedure, shortened: as §2
[7] = target: Serine/threonine-protein kinase 24 (Homo sapiens, UniProt Q9Y6E0); test: Inhibition of MST3 (unknown origin) assessed as remaining activity at 1 uM by Kinome scan method relative to control
[8] = target: Serine/threonine-protein kinase Nek4 (Homo sapiens) (UniProt P51957); test: Inhibition of NEK4 (unknown origin) assessed as remaining activity at 1 uM by Kinome scan method relative to control
[9] = system: Proto-oncogene tyrosine-protein kinase receptor Ret (Homo sapiens), P07949 [V804M]; test: Inhibition of RET V804M (unknown origin) assessed as remaining activity at 1 uM by Kinome scan method relative to control
[10] = target: Serine/threonine-protein kinase TNNI3K (Homo sapiens) (UniProt Q59H18); test: Inhibition of TNNI3K (unknown origin) assessed as remaining activity at 1 uM by Kinome scan method relative to control
[11] = target: Serine/threonine-protein kinase 32A (Homo sapiens) (UniProt Q8WU08); test: Inhibition of YANK1 (unknown origin) assessed as remaining activity at 1 uM by Kinome scan method relative to control
[12] = target: Serine/threonine-protein kinase 26 (Homo sapiens, UniProt Q9P289); test: Inhibition of MST4 (unknown origin) in presence of ATP by enzymatic assay
[13] = target: Serine/threonine-protein kinase DCLK1 (Homo sapiens, UniProt O15075); test: Inhibition of DCAMKL1 (unknown origin) in presence of ATP by enzymatic assay
[14] = target: Phosphatidylinositol 4-phosphate 5-kinase type-1 gamma (Homo sapiens, UniProt O60331); test: Inhibition of PIP5K1C (unknown origin) in presence of ATP by enzymatic assay
HepG2 = test: Inhibition of Flag-tagged MST1 Y101F/D109A mutant (unknown origin) in human HepG2 cells assessed as MOB1 phosphorylation level at 0.3 to 10 uM by immunoblot analysis; type: cell-based; details: dose 0.3-10 µM
[15] = AUC (0 to t) in male Sprague-Dawley rat at 10 mg/kg, po measured for 24 hrs by LC-MS/MS analysis; type: ADME, organism-based; details: in vivo
Procedure, shortened: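 Sprague-Dawley rats, single intravenous or oral dose. Parameters (half-life, AUC, bioavailability) reported in a supplementary table.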

[16] = Acute toxicity in wild-type mouse assessed as ratio of liver weight to body weight at 1 mg/kg,ip administrated daily for 2 months and after 2 weeks drug withdrawal; type: organism-based; details: in vivo, 1460 h
Procedure, shortened: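 Liver/body weight ratio in wild-type mice after 1 mg/kg i.p. daily for 2 months, or after a further 2 weeks off drug. n = 6; means ± SD, Student's t test. Vehicle was 0.1% citric acid aqueous solution with 20% Kolliphor HS 15.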

Mus musculus [17] = test: Protection against APAP induced liver injury in mouse assessed as increase in survival rate at 1 mg/kg, ip administered at 2.5 hrs […]; type: functional
Procedure, shortened: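 Wild-type mice given oral APAP 400 mg/kg, then i.p. vehicle, NAC 250 mg/kg, 1 mg/kg test agent, or NAC plus test agent at 1.5 or 2.5 h. Mortality was tracked with n = 10–11 per group, Mantel-Cox test. Separately, TUNEL was done on liver after 200 mg/kg APAP with treatment at 2.5 h.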

Mus musculus [18] = test: Anti-colitis activity against DSS-induced mouse assessed as cancerous phenotype at 1 mg/kg, ip administrated daily for 1 week; type: functional, organism-based; details: Colon, time 1.0 weeks
Procedure, shortened: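 DSS given orally for 7 days. Mice received 1 mg/kg intraperitoneally daily for 1 week. Animals were followed for more than 10 months for cancerous phenotypes.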

[19] = target: T1, Serine/threonine-protein kinase 4 (Homo sapiens, UniProt Q13043)
T1 sequence (Q13043 whole entry): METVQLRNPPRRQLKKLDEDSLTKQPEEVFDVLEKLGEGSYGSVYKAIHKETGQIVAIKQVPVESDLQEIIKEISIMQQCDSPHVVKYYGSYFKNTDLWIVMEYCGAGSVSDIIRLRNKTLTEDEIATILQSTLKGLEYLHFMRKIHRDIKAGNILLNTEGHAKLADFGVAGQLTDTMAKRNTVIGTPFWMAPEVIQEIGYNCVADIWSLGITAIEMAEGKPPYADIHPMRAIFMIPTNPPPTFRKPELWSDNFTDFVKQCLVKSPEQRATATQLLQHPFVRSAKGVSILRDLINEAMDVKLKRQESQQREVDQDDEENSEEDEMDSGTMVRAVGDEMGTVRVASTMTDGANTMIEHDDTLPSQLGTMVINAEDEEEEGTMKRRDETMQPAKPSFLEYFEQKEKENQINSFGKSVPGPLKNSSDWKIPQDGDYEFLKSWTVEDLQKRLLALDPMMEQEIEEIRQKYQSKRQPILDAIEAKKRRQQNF

Chain of Serine/threonine-protein kinase 26 (Q9P289 whole entry): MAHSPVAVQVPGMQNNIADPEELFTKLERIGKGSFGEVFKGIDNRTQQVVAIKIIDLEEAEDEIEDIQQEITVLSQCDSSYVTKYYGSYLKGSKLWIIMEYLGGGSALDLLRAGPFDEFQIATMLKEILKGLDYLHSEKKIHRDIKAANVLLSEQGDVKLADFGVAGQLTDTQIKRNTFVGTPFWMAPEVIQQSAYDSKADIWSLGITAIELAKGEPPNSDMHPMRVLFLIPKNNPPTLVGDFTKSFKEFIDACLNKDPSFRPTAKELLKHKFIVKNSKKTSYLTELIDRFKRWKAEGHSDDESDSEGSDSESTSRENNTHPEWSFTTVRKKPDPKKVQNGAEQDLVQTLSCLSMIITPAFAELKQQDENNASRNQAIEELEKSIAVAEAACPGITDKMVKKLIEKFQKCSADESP
Chain of AP2-associated protein kinase 1 (Homo sapiens) (Q2M2I8 whole entry, looked up): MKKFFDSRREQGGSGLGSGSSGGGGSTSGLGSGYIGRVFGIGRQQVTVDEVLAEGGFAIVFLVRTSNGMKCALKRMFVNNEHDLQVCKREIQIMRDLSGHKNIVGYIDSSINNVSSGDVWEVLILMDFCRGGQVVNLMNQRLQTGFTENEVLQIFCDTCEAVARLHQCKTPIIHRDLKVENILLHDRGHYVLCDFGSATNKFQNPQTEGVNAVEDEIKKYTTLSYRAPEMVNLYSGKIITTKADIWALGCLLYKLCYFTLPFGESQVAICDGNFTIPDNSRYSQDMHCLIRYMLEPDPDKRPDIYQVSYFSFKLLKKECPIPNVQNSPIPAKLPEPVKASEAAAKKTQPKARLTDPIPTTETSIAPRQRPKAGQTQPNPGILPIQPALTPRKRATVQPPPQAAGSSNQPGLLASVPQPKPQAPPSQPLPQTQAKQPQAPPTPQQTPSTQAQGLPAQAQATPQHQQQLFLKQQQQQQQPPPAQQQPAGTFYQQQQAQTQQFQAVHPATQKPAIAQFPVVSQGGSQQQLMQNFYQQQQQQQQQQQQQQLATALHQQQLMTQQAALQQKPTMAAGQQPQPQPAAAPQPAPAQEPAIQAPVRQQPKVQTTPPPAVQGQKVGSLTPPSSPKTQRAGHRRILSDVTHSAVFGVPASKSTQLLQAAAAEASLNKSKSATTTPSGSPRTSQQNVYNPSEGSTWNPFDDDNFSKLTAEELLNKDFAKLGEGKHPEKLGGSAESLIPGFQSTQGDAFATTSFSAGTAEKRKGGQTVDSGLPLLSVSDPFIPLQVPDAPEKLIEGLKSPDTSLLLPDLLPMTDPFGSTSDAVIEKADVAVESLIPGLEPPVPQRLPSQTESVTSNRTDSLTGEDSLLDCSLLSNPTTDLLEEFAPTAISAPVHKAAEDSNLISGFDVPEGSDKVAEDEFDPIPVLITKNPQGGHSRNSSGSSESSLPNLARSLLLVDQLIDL
Chain of Cyclin-dependent kinase 19 (Homo sapiens) (Q9BWU1 whole entry): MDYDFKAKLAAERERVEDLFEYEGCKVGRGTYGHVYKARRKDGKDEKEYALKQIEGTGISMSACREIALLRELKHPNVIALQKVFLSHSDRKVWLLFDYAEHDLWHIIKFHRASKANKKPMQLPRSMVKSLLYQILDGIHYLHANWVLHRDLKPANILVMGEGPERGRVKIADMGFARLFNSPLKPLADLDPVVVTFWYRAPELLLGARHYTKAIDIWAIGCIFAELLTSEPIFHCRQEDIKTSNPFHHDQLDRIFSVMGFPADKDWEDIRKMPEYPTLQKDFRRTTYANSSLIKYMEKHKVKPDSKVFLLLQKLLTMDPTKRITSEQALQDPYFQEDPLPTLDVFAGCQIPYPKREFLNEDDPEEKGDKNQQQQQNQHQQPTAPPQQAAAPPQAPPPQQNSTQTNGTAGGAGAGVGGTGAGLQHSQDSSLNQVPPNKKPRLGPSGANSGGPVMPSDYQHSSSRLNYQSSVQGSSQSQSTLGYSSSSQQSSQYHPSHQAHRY
Chain of Serine/threonine-protein kinase 24 (Q9Y6E0 whole entry, looked up): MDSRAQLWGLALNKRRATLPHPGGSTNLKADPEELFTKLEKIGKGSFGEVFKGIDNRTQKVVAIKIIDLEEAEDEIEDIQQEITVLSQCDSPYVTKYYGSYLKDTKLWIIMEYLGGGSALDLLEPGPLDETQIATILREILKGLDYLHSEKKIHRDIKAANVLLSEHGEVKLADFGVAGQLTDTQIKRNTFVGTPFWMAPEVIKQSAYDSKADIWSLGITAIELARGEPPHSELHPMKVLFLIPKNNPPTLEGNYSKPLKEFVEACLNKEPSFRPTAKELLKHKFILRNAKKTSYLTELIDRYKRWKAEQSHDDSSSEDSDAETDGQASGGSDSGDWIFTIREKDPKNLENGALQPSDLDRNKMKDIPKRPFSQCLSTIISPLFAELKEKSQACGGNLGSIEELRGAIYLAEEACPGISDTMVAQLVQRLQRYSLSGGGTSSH
Chain of Serine/threonine-protein kinase TNNI3K (Homo sapiens) (Q59H18 whole entry): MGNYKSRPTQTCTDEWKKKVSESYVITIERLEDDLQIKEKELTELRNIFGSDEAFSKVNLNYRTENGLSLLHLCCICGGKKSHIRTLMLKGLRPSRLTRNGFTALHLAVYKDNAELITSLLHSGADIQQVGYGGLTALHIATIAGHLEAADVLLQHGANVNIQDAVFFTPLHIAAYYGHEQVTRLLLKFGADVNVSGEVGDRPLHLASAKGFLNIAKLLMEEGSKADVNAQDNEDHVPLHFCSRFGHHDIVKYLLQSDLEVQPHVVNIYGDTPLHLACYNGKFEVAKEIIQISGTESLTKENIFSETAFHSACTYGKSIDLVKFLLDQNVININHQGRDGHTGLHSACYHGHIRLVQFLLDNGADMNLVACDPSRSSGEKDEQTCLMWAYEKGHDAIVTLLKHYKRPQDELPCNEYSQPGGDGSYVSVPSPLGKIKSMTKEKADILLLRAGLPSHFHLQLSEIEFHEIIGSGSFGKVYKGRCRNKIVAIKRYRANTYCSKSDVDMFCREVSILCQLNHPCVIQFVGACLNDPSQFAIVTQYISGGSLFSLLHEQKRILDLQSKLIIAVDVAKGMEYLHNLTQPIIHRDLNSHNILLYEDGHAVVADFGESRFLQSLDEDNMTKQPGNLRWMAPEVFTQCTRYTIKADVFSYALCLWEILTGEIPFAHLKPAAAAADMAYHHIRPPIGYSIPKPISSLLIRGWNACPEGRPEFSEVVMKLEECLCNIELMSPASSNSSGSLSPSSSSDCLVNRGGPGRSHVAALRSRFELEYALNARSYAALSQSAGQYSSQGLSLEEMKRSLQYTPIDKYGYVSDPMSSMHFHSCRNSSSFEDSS
Chain of Serine/threonine-protein kinase Nek4 (Homo sapiens) (P51957 whole entry, looked up): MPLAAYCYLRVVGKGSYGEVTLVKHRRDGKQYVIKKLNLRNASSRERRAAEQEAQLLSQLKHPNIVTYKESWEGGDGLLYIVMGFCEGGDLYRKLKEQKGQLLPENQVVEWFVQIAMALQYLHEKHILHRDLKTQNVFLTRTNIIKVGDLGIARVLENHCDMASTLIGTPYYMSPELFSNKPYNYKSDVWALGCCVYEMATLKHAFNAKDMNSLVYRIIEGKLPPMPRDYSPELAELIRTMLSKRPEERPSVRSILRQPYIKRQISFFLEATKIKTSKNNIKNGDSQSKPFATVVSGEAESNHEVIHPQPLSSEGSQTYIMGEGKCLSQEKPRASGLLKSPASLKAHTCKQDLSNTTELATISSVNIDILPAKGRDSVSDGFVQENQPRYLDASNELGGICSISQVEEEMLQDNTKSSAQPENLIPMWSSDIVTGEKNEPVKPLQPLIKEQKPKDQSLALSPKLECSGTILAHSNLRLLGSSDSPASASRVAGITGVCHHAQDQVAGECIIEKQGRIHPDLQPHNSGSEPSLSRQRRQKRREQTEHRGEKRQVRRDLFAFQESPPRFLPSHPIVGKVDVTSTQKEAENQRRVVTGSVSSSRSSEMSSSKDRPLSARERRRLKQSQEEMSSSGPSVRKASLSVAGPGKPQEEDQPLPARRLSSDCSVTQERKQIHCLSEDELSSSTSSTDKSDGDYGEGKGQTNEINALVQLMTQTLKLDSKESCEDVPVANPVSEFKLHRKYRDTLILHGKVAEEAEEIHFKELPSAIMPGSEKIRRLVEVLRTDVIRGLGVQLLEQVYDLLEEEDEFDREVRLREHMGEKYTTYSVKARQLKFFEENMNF
Chain of Activin receptor type-2A (Homo sapiens) (P27037 whole entry): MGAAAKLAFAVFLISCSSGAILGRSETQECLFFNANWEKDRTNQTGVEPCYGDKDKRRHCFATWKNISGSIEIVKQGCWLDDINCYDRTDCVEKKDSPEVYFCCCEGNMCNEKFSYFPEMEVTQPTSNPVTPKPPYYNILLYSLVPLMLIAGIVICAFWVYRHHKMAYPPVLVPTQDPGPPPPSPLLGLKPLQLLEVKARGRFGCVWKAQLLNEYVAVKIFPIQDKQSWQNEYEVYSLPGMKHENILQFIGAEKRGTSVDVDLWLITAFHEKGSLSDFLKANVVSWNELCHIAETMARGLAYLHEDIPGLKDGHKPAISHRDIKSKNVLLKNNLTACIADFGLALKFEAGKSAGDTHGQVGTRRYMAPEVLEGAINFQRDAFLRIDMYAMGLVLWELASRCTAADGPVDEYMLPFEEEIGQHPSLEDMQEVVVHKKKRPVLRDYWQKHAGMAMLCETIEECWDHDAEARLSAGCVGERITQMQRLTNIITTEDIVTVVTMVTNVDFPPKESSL
Chain of Cyclin-dependent kinase 5 (Homo sapiens) (Q00535 whole entry, looked up): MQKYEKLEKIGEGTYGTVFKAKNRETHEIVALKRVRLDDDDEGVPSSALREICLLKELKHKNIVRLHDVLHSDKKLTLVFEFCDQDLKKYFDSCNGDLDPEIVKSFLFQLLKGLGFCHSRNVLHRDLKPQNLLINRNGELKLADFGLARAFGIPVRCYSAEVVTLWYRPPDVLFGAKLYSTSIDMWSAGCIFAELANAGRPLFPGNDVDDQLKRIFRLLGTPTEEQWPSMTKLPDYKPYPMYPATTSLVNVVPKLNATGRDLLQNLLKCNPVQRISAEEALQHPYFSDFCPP

Compound `CN1C(=O)c2sccc2N(C)c2nc(Nc3ccc(S(N)(=O)=O)cc3)ncc21` has an Activity [1] of 100%, an Activity [2] of 40% and an Activity [3] of 100%. For the same compound, the Activity [4] was 95%, the Activity [5] was 94% and the Activity [6] was 71%. For the same compound, the Activity [7] was 0.9%, the Activity [8] was 94% and the Activity [9] was 92%. The Activity [10] was 100%, the Activity [11] was 100% and the IC50 [12] was 27.3 nM. The IC50 [13] was 27.9 nM, the IC50 [14] was 436 nM and the inhibition (HepG2) was “Active”. For the same compound, the AUC(0-t) at 24 h [15] was 993 ng·h/mL, the Activity [16] was “Toxic” and the Activity (Mus musculus [17]) was ~40%. For the same compound, the Activity (Mus musculus [18]) was “Active” and the IC50 [19] was 70.7 nM.
